Source: PubChem BioAssay (several laboratories)
Sampled rows, rich in hits. Any-hit rate of the full collection: about 0.86%.
Redox H2O2 prof – compounds producing H2O2 with reducing agent – biochemical, NIH compound library profiling, artefact control for MLSCN library redox annotation, primary screen; DTT-dependent redox cycling H2O2, phenol red/HRP absorbance; 100% = 100 µM peroxide control, 0% = buffer; activation, % at 10 µM; 200,000 tested, 0.03% active; AID 878;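 active means activation of at least 50% relative to the plate's high and low controls in the primary single-dose screen; inactive means activation below 50%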;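 further: compound incubated with DTT at 0.8 mM final as the reducing agent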
TNAP inh hiacc – blocks human TNAP under high phosphate acceptor concentration. P05186. purified TNAP, CDP-star luminescence, 1 M DEA. inhibition, % at 20 µM. 200,000 tested, 0.03% active;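 active means over 50% inhibition of tissue-nonspecific alkaline phosphatase at 20 µM in the single-dose screen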;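 further: plate controls were DMSO wells for no effect and EDTA-quenched wells as full inhibition for full effect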
TNAP inh noacc – blocks human TNAP activity with no phosphate acceptor present | P05186 | purified TNAP, CDP-star luminescence, 30 min | inhibition, % at 20 µM | 200,000 tested, 0.26% active;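 active means tissue-nonspecific alkaline phosphatase inhibition above about 50% at 20 µM in the single-dose screen, limit read from the data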;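 further: 0% = DMSO negative control and 100% = EDTA positive control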
p97 inhibitor – blocks human p97 ATPase activity | P55072 | recombinant p97 ATPase, Kinase-Glo ATP luminescence, 3 h | inhibition, % at 8 µM | 220,000 tested, 0.42% active; in the data active means inhibition above about 15%;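 further: 0% = DMSO vehicle and 100% = wells lacking enzyme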
TNAP act hiacc – increases human TNAP activity under high phosphate acceptor concentration; 200,000 tested, under 10 active; AID 1136; P05186; purified TNAP, CDP-star luminescence, 1 M DEA, 30 min; stronger effect = higher value; 0 = EDTA background, 1 = DMSO-only activity; activation factor at 20 µM;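 active means activation factor at least 2 at 20 µM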
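Control set: EDTA negative control, DMSO positive control / Assay system: human TNAP / Quantity: TNAP 1/800 final / Evaluation: TNAP activation factor scaled between EDTA and DMSO control wells / Measured by: luminescent substrate turnover signal / Compound dosing: one dose, 20 µM / Times: 30 min enzyme reaction at room temperature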
PERK inh – human PERK inhibition, primary cell-based screen | Q9NZJ5 | CHO PERK-DD fusion, SEAP luminescence translation reporter | 220,000 tested, 0.17% active | inhibition, % at 5.6 µM;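 active means inhibition above the mean inhibition of all tested compounds plus 3 SD, set separately per screening campaign, cut at about 2.9% in these data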;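 further: PERK kinase domain activated by AP20187 dimerizer at 100 nM; 0% = DMSO with dimerizer and 100% = rapamycin at 8.4 µM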
Target sequence (Q9NZJ5 whole entry, looked up, the tested form may be a part): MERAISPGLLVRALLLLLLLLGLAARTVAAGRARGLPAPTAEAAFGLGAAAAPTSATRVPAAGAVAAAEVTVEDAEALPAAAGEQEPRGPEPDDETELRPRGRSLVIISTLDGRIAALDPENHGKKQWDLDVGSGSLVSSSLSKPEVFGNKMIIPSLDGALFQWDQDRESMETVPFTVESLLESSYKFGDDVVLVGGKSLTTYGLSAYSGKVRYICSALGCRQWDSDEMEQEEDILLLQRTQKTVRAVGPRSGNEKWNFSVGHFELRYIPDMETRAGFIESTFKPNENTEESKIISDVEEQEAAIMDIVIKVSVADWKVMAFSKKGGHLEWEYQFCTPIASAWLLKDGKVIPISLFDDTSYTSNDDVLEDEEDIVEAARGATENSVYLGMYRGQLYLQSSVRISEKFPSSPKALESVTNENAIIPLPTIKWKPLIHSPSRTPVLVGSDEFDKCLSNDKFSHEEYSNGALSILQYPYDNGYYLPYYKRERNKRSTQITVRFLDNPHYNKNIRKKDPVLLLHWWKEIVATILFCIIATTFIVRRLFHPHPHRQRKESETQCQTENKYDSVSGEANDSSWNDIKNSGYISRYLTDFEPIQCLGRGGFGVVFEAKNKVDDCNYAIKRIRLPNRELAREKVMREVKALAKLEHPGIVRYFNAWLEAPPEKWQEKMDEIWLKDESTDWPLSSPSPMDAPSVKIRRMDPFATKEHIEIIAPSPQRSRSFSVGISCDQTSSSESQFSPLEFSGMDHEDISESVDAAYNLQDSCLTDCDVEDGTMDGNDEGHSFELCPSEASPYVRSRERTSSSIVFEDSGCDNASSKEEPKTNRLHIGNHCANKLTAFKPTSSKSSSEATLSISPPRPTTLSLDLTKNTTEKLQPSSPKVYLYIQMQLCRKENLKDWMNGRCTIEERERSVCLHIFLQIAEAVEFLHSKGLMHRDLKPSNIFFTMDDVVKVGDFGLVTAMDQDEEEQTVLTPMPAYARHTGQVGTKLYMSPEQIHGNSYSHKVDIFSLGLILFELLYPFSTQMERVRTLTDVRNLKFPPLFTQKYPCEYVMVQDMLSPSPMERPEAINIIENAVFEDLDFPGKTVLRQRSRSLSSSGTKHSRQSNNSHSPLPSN
* marks the source's active call; other numbers are inactive results; i = inactive; . = not tested or not shown.

SMILES	Redox H2O2 prof	TNAP inh hiacc	TNAP inh noacc	p97 inhibitor	TNAP act hiacc	PERK inh
Cc1nc2c3cnn(-c4ccccc4)c3ncn2n1	2	-2	54*	3	1	-1
COc1ccc(NC(=O)CSc2nc(N)c3cc4c(nc3n2)CC(C)(C)OC4)cc1	.	.	.	0	.	3.2*
O=C(Nc1ccc(Cl)cc1)c1ccncc1	0	-3	-6	0	1	1
COc1cc(C(c2c(C)[nH][nH]c2=O)c2c(C)[nH][nH]c2=O)ccc1OS(=O)(=O)c1ccccc1	-1	72*	29	2	0.3	0
Nc1nc(Cl)nc2c1ncn2[C@@H]1O[C@H](CO)[C@@H](O)[C@H]1O	0	0	-7	-2	1	5.6*
Cc1[nH]c(=S)[nH]c(=O)c1CCOc1ccccc1	0	2	-2	6	1	3.1*
Cc1cc(SCC(=O)Nc2ccc(O)cc2)n2ncc(-c3ccccc3)c2n1	.	.	.	5	.	2
Cc1cc(C)c2cc(C#N)c(NCCOC(=O)c3ccccc3C)nc2c1	2	-2	-5	5	1	3.2*
Cc1ccc2[nH]c(=O)c(COC(=O)C3CCCCC3)cc2c1	.	.	.	0	.	1
O=C1C2C3C=CC(C3)C2C(=O)N1c1cccc(N2C(=O)C3C4C=CC(C4)C3C2=O)n1 (stereo not given)	3	-3	-8	3	1	1
CN(C)c1ccc(/C=C/C=C2/SC(=S)N(c3ccccc3)C2=O)cc1	2	54*	55*	-6	0.5	0
Cc1cccc(CN2CCC(CNC(=O)CSc3cc(=O)n(C)c4cc(Cl)ccc34)CC2)c1	.	.	.	-1	.	0
CCOC(=O)C1=C(c2ccccc2)NC(=O)NC1c1cc(Cl)c(O)c(OC)c1 (stereo not given)	-1	-5	-6	-4	1	0
CSc1ccccc1NC(=O)c1cc2ncc(Br)cn2n1	0	-4	-11	-5	1	-1
COc1ccc(N2CC(C(=O)N/N=C/c3ccc(C)cc3)CC2=O)cc1 (stereo not given)	-1	-3	-4	15*	1	0
CCCCc1c(C)nc2c(OC)cccc2c1SCC(=O)O	.	.	.	11	.	4.2*
COc1ccc2[nH]cc(C(=O)CNc3nc(C)cs3)c2c1	-7	-8	56*	4	1.1	0
COc1cc(C(c2c(C)[nH][nH]c2=O)c2c(C)[nH][nH]c2=O)ccc1OS(=O)(=O)c1ccc(C)cc1	-2	51*	12	9	0.5	-1
C=C(C)CSc1nc2ncccc2[nH]1	0	-5	66*	2	1	1
COc1ccc(OC)c(C(=O)CSc2nccc(-c3ccc(Br)cc3)n2)c1	2	-4	2	-3	1	0
CCOC(=O)N1CCN(C(=O)CN(C)S(=O)(=O)c2ccc3c(c2)c(=O)n(C)c(=O)n3C)CC1	-1	2	-4	0	1	1
Nc1nonc1-c1noc(CCCCCN2C(=O)c3ccccc3C2=O)n1	1	0	-6	1	1	0
COc1cc(/C=C2\C(=O)N(c3ccc(NC(C)=O)cc3)N=C2c2ccccc2)ccc1O	0	42	55*	7	0.6	0
COc1ccc(-c2[nH]ncc2CN2CCC(N3CCSCC3)CC2)c(F)c1	-1	-6	75*	6	1.1	0
O=c1ccc(-c2ccccc2)n[nH]1	0	-6	-10	1	1.1	3.0*
SMILES	Redox H2O2 prof	TNAP inh hiacc	TNAP inh noacc	p97 inhibitor	TNAP act hiacc	PERK inh
CCNc1nc2c(c(=O)n(Cc3ccccc3)c(=O)n2C)n1Cc1ccccc1	3	-3	-11	2	1	-1
O=C1NNC(=O)C2C3C=CC(C4CC34)C12 (stereo not given)	0	-2	-11	3	1	0
O=C(N/N=C/c1ccc(-c2ccc(S(=O)(=O)Nc3ncccn3)cc2)o1)c1cc2ccccc2cc1O	0	1	3	15*	1	1
Cc1cc(NN)nc(NS(=O)(=O)c2ccc(Cl)cc2)n1	0	-4	-4	-2	1	1
O=C(NCc1ccccc1Cl)c1ccc2nc[nH]c2c1	0	3	-37	3	1	2
COc1cccc(CN2CCNC(=O)C2CC(=O)NCc2cn3ccccc3n2)c1OC (stereo not given)	-1	-4	-13	0	1	3.0*
CCSc1nnc(NC(=O)c2cc(-c3ccccc3O)n[nH]2)s1	.	.	.	9	.	3.8*
Cc1cc(C)nc(SCc2ccc(C(=O)O)o2)n1	-1	1	-9	6	1	3.1*
COc1cc([N+](=O)[O-])cc2sc(NC(=O)C(C)(C)C)nc12	0	2	-2	2	1	3.5*
NC(=S)N/N=C/c1ccc(/C=N/NC(N)=S)cc1	.	.	.	7	.	3.5*
O=C(O)c1ccc(-c2nc(-c3ccccc3)c(-c3cccs3)[nH]2)cc1	.	.	.	6	.	4.3*
CC(C)(C)NC(=O)c1ccc2c(c1)CCO2	.	.	.	2	.	0
COc1ccc(CCn2c(N)c(C(=O)NCc3ccco3)c3nc4ccccc4nc32)cc1OC	2	-6	-14	4	1.1	0
O=C(O)Cn1cnc2c(=S)nc[nH]c21	.	.	.	10	.	3.7*
Nc1c(-c2ccccc2)n[nH]c1-c1ccccc1	1	-2	89*	3	1	0
Cc1n[nH]c(=O)nc1NCCN(C)C	-1	-1	-5	3	1	3.5*
COc1ccc(C(=O)NCc2ccc3c(c2)cc(C)n3C)cc1OC	0	-3	-8	4	1	1
COc1cc(/C=C2/S/C(=N/S(=O)(=O)Cc3ccccc3)NC2=O)c([N+](=O)[O-])cc1OC	.	.	.	2	.	3.0*
NC1=NC(=Nc2cccc(S(N)(=O)=O)c2)c2ccccc21	.	.	.	2	.	4.0*
CC1(C)CC(N2CCCC2)=CC(=[N+]2CCCCCC2)C1	0	-6	-1	0	1.1	0
COc1ccc(C(=O)N/N=C/C(C)c2ccccc2)cc1OC (stereo not given)	-4	-6	7	16*	1.1	1
CCN(Cc1ccccc1)C(c1cc2ccc(C)cc2[nH]c1=O)c1nnnn1CCOC (stereo not given)	3	-8	-9	4	1.1	1
O=C(CNC(=O)c1cccc(F)c1)N/N=C/c1ccc(O)c([N+](=O)[O-])c1	0	5	3	-3	0.9	0
Cc1cc(C2=NNC(=NC3CC3)SC2)c(C)n1-c1ccccc1	0	0	-14	2	1	0
NC(=O)C1=C[C@@H](c2csc3ccccc23)C[C@@H](OCCCCO)O1	-1	0	-2	6	1	2
C=CCSc1ncc(-c2ccccc2)cn1	0	-1	-5	2	1	1
